The text below walks through data of ChEMBL document CHEMBL1142895, “Discovery of a new insecticide lead by optimizing a target-diverse scaffold: tetrazolinone derivatives” (2007).

Calls of active or inactive are those of the source. No cut-off for these calls is given here.

Experiment [1] deals with Sorghum bicolor. Put plainly: Inhibition of stem growth of Sorghum bicolor at 100 mg/L. Type of experiment: functional. In short, it runs like this:
(§1)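 Seeds of each species were grown in Petri dishes with 10 seeds per dish, at 28 °C, 70–80% RH, 16:8 h light:dark photoperiod and 3000 lx light for 5 days. Root and stem lengths were measured for the 10 seeds and averaged. Each test and its controls were run in three replicates, and the data were given probit analysis.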

The test system of experiment [2] is Echinochloa crus-galli. Put plainly: Herbicidal activity against Echinochloa crus-galli at 450 g ai/ha in greenhouse in vivo test. Format: functional, organism-based.
In experiment [3] the test system is Echinochloa crus-galli. Put plainly: Inhibition of root growth of Echinochloa crus-galli at 100 mg/L. Type of experiment: functional. In outline: as §1
Another experiment deals with Aphis. Put plainly: Insecticidal activity against Aphis medicagini at 250 mg/L. Type of experiment: functional. In short, it runs like this: (§2)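 Groups of 10 of each species were placed in glass Petri dishes and sprayed with test solution using a Potter sprayer. After air-drying, they were held under normal rearing conditions. Mortality at 72 h was taken from the number and size of live larvae relative to untreated controls.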

Experiment [4] deals with Triticum aestivum. Put plainly: Herbicidal activity against Triticum aestivum at 450 g ai/ha in greenhouse in vivo test. Format: functional, organism-based.
Experiment [5] relates to Triticum aestivum. Put plainly: Inhibition of root growth of Triticum aestivum at 100 mg/L. Type of experiment: functional. In outline:
as §1

Experiment [6] has as its system Radish. Put plainly: Inhibition of stem growth of Raphanus sativus at 100 mg/L. Type of experiment: functional. In outline: as §1
Experiment [7] deals with Brassica rapa subsp. oleifera. Put plainly: Herbicidal activity against Brassica campestris at 450 g ai/ha in greenhouse in vivo test. Format: functional, organism-based.
The test system of experiment [8] is Echinochloa crus-galli. Put plainly: Inhibition of stem growth of Echinochloa crus-galli at 100 mg/L. Format: functional. In short, it runs like this: as §1
Experiment [9] concerns Triticum aestivum. Put plainly: Inhibition of stem growth of Triticum aestivum at 100 mg/L. Format: functional. In short, it runs like this:
as §1

Experiment [10] has as its system Cucumis sativus. Put plainly: Herbicidal activity against Cucumis sativus at 450 g ai/ha in greenhouse in vivo test. Format: functional, organism-based.
Experiment [11] deals with Brassica rapa subsp. oleifera. Put plainly: Inhibition of root growth of Brassica campestris at 100 mg/L. Format: functional. In outline:
as §1

For experiment [12], the system named is Cucumis sativus. Put plainly: Inhibition of stem growth of Cucumis sativus at 100 mg/L. Type of experiment: functional. In short, it runs like this: as §1
The next experiment has as its system Tetranychus cinnabarinus. Put plainly: Insecticidal activity against Tetranychus cinnabarinus at 250 mg/L. Type of experiment: functional. In short, it runs like this:
as §2

The test system of experiment [13] is Radish. Put plainly: Inhibition of root growth of Raphanus sativus at 100 mg/L. Format: functional. In short, it runs like this:
as §1

The subject of experiment [14] is Radish. Put plainly: Herbicidal activity against Raphanus sativus at 450 g ai/ha in greenhouse in vivo test. Format: functional, organism-based.
Experiment [15] relates to Sorghum bicolor. Put plainly: Inhibition of root growth of Sorghum bicolor at 100 mg/L. Type of experiment: functional. In short, it runs like this: as §1
For experiment [16], the system named is Sorghum bicolor. Put plainly: Herbicidal activity against Sorghum bicolor at 450 g ai/ha in greenhouse in vivo test. Type of experiment: functional, organism-based.
In experiment [17] the test system is Cucumis sativus. Put plainly: Inhibition of root growth of Cucumis sativus at 100 mg/L. Format: functional. In short, it runs like this: as §1
Experiment [18] concerns Brassica rapa subsp. oleifera. Put plainly: Inhibition of stem growth of Brassica campestris at 100 mg/L. Type of experiment: functional. In short, it runs like this: as §1

In the case of `O=c1n(Cc2ccccc2F)nnn1-c1ccc(Cl)cc1`, the inhibition at 100 µg/mL with Sorghum bicolor [1], in the experiment with Echinochloa crus-galli [3], in the experiment with Triticum aestivum [5], in the experiment with Radish [6], in the experiment on Echinochloa crus-galli [8] and with Triticum aestivum [9] was 0% in each case. The inhibition at 100 µg/mL (in [11]; in the experiment on Cucumis sativus [12]; in the experiment on Radish [13]; in the experiment on Sorghum bicolor [15]; in the experiment with Cucumis sativus [17]; in experiment [18]) was 0% in each case. Further, the outcome (in the experiment with Echinochloa crus-galli [2]; with Triticum aestivum [4]; in [7]; in the experiment with Cucumis sativus [10]; in the experiment with Radish [14]; with Sorghum bicolor [16]) was inactive. Also, the Activity in the experiment on Aphis was found to be 5%; in the experiment with Tetranychus cinnabarinus, 10%.
For `CCCCCCCCSc1nnc(Cn2nnn(-c3ccc(Cl)cc3)c2=O)o1`, the inhibition at 100 µg/mL with Sorghum bicolor [1], with Echinochloa crus-galli [3], in the experiment on Triticum aestivum [5], in the experiment on Radish [6], in the experiment with Echinochloa crus-galli [8] and with Triticum aestivum [9] was 0% throughout. Also, the inhibition at 100 µg/mL (in experiment [11]; with Cucumis sativus [12]; with Radish [13]; in the experiment on Sorghum bicolor [15]; in the experiment on Cucumis sativus [17]; in experiment [18]) was 0% throughout. For the same compound, the result (with Echinochloa crus-galli [2]; with Triticum aestivum [4]; in experiment [7]; in the experiment with Cucumis sativus [10]; with Radish [14]; with Sorghum bicolor [16]) was inactive. Moreover, the Activity was determined as 3.3% in the experiment with Aphis and 2.9% in the experiment on Tetranychus cinnabarinus.
Take `CCSc1nnc(Cn2nnn(-c3ccc(Cl)cc3)c2=O)s1`: the inhibition at 100 µg/mL came out at 60% in the experiment on Sorghum bicolor [1]; 60% in the experiment with Echinochloa crus-galli [3]; 50% in the experiment on Triticum aestivum [5]; 40% in the experiment on Radish [6]; 70% with Echinochloa crus-galli [8]; 40% with Triticum aestivum [9]. The inhibition at 100 µg/mL was 60% in experiment [11]; 30% in the experiment on Cucumis sativus [12]; 50% in the experiment with Radish [13]; 70% in the experiment with Sorghum bicolor [15]; 0% in the experiment with Cucumis sativus [17]; 60% in experiment [18]. Also, the result (in the experiment with Echinochloa crus-galli [2]; with Triticum aestivum [4]; in experiment [7]; in the experiment on Cucumis sativus [10]; with Radish [14]; in the experiment with Sorghum bicolor [16]) was inactive. In addition, the values for the Activity in the experiment with Aphis and in the experiment with Tetranychus cinnabarinus were 82.5% and 5.7%, respectively.
